Assay results as given in ChEMBL document CHEMBL3603824, “Evaluation of spiropiperidine hydantoins as a novel class of antimalarial agents” (Bioorg Med Chem, 2015).
Active and inactive are the calls of the source. The rule behind the calls is not given here.

Experiments:
Plasmodium falciparum = experiment: Antimalarial activity against chloroquine-sensitive Plasmodium falciparum 3D7 infected in human erythrocytes assessed as inhibition of parasite growth after 72 hrs by SYBR Green I method; assay type: functional, organism-based; conditions: 3D7, 72 h
Method in brief: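 P. falciparum 3D7 grown in human erythrocytes (2% hematocrit) in RPMI1640 with Hepes, hypoxanthine, glucose, bicarbonate and Albumax I under 5% CO2/5% O2/90% N2. 10 mM DMSO stocks, 3-fold serial dilutions. Quadruplicate wells at 0.5% parasitemia, 0.1% DMSO final, 72 h at 37 °C. SYBR Green I lysis buffer added, 1 h dark, fluorescence 497/520. IC50 by four-parameter logistic fit.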

HepG2 = experiment: Cytotoxicity against human HepG2 cells assessed as inhibition of cell viability after 72 hrs by PrestoBlue Cell Viability Reagent based assay; conditions: HepG2, 72 h
Method in brief: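 HepG2 kept in DMEM with 10% FBS and L-glutamine on poly-D-lysine at 37 °C, 5% CO2. Seeded 10,000 cells/well, allowed to adhere at least 4 h, then exposed to compound for 72 h. PrestoBlue added for 30 min at 37 °C, fluorescence Ex 560/Em 590 nm. IC50 by nonlinear regression.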

[1] = Selectivity index, ratio of IC50 for human HepG2 cells to IC50 for chloroquine-sensitive Plasmodium falciparum 3D7 infected in human erythrocytes; assay type: toxicity, cell-based; conditions: read-out: Ratio IC50
[2] = biological target: Cathepsin D (Homo sapiens) (UniProt P07339); experiment: Inhibition of human recombinant cathepsin D using Mca-PLGL-Dpa-AR-NH2 as substrate up to 10 uM by FRET assay
Method in brief: (§1)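 Recombinant human cathepsin D at 20 ng/µl and cathepsin E at 1 ng/µl, each activated 30 min at RT in 0.1 M NaOAc, 0.2 M NaCl, pH 3.5. FRET substrate added at 20 uM final. Run 60 min at RT, time-resolved fluorescence Ex/Em 360/460 nm. IC50 by nonlinear regression.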

[3] = biological target: T1, Cathepsin E (Homo sapiens) (UniProt P14091); experiment: Inhibition of human recombinant cathepsin E using Mca-PLGL-Dpa-AR-NH2 as substrate up to 10 uM by FRET assay; method in brief: as §1
T1 sequence (whole entry): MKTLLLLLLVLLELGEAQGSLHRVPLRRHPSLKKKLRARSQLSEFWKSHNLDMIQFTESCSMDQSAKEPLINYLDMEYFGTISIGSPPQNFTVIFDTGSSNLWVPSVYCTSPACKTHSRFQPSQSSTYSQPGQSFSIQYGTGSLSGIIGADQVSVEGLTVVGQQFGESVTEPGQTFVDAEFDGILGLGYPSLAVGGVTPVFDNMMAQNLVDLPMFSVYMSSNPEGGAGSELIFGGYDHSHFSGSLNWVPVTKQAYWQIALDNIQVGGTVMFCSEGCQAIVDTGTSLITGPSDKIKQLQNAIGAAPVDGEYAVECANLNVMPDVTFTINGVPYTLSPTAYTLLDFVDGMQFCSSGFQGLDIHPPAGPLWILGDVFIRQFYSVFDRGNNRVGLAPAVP

Plasmodium [4] = experiment: Inhibition of Plasmodium plamepsin 4 using EDANS-CO-CH2-CH2-CO-ALERMFLSFP-Dap(DABCYL)OH as substrate up to 10 uM after 60 mins by fluorescence assay
Method in brief: (§2)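 Recombinant PM-2 or PM-4, purified and activated at 0.3 mg/ml in pH 4.5 citrate, 0.1% Tween-20, 50 mM DTT for 40 min at RT. Then diluted in 50 mM sodium acetate pH 4.7, 0.01% Tween-20. Serially diluted compounds added, followed by peptide substrate at 20 μM final. Run 60 min at RT, fluorescence Ex/Em 360/535 nm. IC50 derived from the curve.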

[5] = biological target: Beta-secretase 1 (Homo sapiens) (UniProt P56817); experiment: Inhibition of human recombinant BACE1 using Mca-SEVNLDAEFRK(Dnp)RR-NH2 as substrate up to 10 uM by FRET assay
Method in brief: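 Recombinant human BACE1 at 20 ng/µl, activated 15 min at RT in 100 mM sodium acetate pH 4.0. FRET substrate added at 20 uM final. Run 60 min at RT, time-resolved fluorescence Ex/Em 360/460 nm. IC50 by nonlinear regression.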

Plasmodium [6] = experiment: Inhibition of Plasmodium plamepsin 2 using EDANS-CO-CH2-CH2-CO-ALERMFLSFP-Dap(DABCYL)OH as substrate up to 10 uM after 60 mins by fluorescence assay; method in brief: as §2

Chain of Cathepsin D (Homo sapiens) (P07339 65-162 limits assumed): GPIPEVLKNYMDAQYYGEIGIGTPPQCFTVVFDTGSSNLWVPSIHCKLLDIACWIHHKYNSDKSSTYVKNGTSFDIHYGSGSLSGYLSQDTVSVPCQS
Chain of Cathepsin D (Homo sapiens) (P07339 169-412 limits assumed): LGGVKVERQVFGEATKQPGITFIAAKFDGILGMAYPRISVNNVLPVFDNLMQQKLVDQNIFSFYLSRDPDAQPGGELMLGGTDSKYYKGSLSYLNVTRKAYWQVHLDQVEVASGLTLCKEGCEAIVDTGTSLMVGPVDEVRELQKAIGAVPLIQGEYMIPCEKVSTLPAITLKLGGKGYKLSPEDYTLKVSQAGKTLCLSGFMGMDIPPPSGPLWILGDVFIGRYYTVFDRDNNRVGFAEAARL
Chain of Beta-secretase 1 (Homo sapiens) (P56817 whole entry): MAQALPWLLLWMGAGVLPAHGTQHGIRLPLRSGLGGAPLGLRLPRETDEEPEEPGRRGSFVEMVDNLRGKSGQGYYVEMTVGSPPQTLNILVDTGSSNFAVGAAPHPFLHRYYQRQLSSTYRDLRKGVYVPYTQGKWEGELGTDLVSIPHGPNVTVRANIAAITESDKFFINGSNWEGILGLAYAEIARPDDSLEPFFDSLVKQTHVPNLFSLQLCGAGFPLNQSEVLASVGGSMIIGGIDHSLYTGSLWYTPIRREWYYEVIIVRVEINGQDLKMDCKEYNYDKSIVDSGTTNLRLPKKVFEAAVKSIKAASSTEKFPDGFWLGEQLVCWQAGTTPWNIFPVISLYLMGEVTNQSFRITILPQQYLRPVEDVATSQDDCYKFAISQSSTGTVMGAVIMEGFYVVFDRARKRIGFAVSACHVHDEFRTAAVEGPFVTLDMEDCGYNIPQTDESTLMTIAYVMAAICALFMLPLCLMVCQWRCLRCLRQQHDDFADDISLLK

`CCN1C(=O)N(CCC(C)C)C2(CCN(Cc3cc(O)cc(Cl)c3)CC2)C1=O` gave an IC50 (Plasmodium falciparum) of 0.76 µM.

Molecule `CCN1C(=O)N(CCC(C)C)C2(CCN(Cc3cc(Cl)cc(Cl)c3O)CC2)C1=O` has an IC50 (Plasmodium falciparum) of 0.46 µM.

With `CCN1C(=O)N(CCC(C)C)C2(CCN(Cc3ccc(O)c(Cl)c3)CC2)C1=O` the IC50 (Plasmodium falciparum) was 2.6 µM.

Work on `CCN1C(=O)N(c2ccccc2)C2(CCN(Cc3cc(Cl)ccc3O)CC2)C1=O` yielded an IC50 (Plasmodium falciparum) of 3.6 µM.

With `CCN1C(=O)N(Cc2ccc(OC)cc2)C2(CCN(Cc3cc(Cl)ccc3O)CC2)C1=O` the IC50 (Plasmodium falciparum) was 0.56 µM.

In the case of `CCN1C(=O)N(CCC(C)C)C2(CCN(Cc3cccc(OC)c3)CC2)C1=O`, the IC50 (Plasmodium falciparum) is reported as 16 µM.

For `CCN1C(=O)N(CCC(C)C)C2(CCN(Cc3cccc(Cl)c3)CC2)C1=O`, the IC50 (Plasmodium falciparum) was 14 µM.

In the case of `CC(C)CCN1C(=O)N(CCCc2ccncc2)C(=O)C12CCN(Cc1cc(Cl)ccc1O)CC2`, the IC50 (Plasmodium falciparum) is reported as 0.61 µM.

`CCN1C(=O)N(CCC(C)C)C2(CCN(Cc3cccc(Cl)c3O)CC2)C1=O` showed an IC50 (Plasmodium falciparum) of 1.1 µM.

`CCN1C(=O)N(Cc2ccc(C(F)(F)F)cc2)C2(CCN(Cc3cc(Cl)ccc3O)CC2)C1=O` gave an IC50 (Plasmodium falciparum) of 0.23 µM.

For `CCN1C(=O)N(C2CCCC2)C2(CCN(Cc3cc(Cl)ccc3O)CC2)C1=O`, the IC50 (Plasmodium falciparum) was 0.43 µM.

For `CCN1C(=O)N(CCC(C)C)C2(CCN(Cc3cc(-c4ccccc4)ccc3O)CC2)C1=O`, the IC50 (Plasmodium falciparum) was 0.29 µM and the IC50 (HepG2) was greater than 50 µM.

With `CCN1C(=O)N(Cc2ccc(C#N)cc2)C2(CCN(Cc3cc(Cl)ccc3O)CC2)C1=O` the IC50 (Plasmodium falciparum) was 1.5 µM.

In the case of `CCN1C(=O)N(Cc2ccccc2)C2(CCN(Cc3cc(Cl)ccc3O)CC2)C1=O`, the IC50 (Plasmodium falciparum) is reported as 0.56 µM.

For `CCN1C(=O)N(CCC(C)C)C2(CCN(Cc3ccc(OC)cc3OC)CC2)C1=O`, the IC50 (Plasmodium falciparum) was 7.6 µM.

In the case of `CCN1C(=O)N(CCC(C)C)C2(CCN(Cc3cc(Cl)c(Cl)cc3O)CC2)C1=O`, the selectivity ratio [1] is reported as greater than 500, the inhibition [2] is reported as “inactive” and the IC50 (Plasmodium falciparum) is reported as 0.09 µM. For the same molecule, the IC50 (HepG2) was greater than 50 µM, the inhibition [3] was “inactive” and the inhibition (Plasmodium [4]) was “inactive”. For the same molecule, the inhibition [5] was “inactive” and the inhibition (Plasmodium [6]) was “inactive”.

For `CCN1C(=O)N(CCC(C)C)C2(CCN(Cc3ccccn3)CC2)C1=O`, the IC50 (Plasmodium falciparum) was greater than 10 µM.

For `CCN1C(=O)NC2(CCN(Cc3cc(Cl)ccc3O)CC2)C1=O`, the IC50 (Plasmodium falciparum) was greater than 10 µM.

`CCN1C(=O)N(CCC(C)C)C2(CCN(Cc3c(O)ccc(Cl)c3Cl)CC2)C1=O` showed an IC50 (Plasmodium falciparum) of 0.28 µM.

Molecule `CC(C)CCN1C(=O)N(C(C)C)C(=O)C12CCN(Cc1cc(Cl)ccc1O)CC2` has an IC50 (Plasmodium falciparum) of 0.11 µM.

For `CCN1C(=O)N(CCC(C)C)C2(CCN(Cc3cc(OC)ccc3O)CC2)C1=O`, the IC50 (Plasmodium falciparum) was 0.56 µM.
